Measurements from ChEMBL document CHEMBL1123400, “Synthesis and biological activity of certain nucleoside and nucleotide derivatives of pyrazofurin” (1986).

Assays:
Measles morbillivirus = experiment: In vitro antiviral activity against measles virus in Vero cells; assay type: functional; details: read-out: ED50 (the source's name)
Summary of the method: (§1)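 Confluent Vero monolayers (4 × 10^4 cells/well, grown 24 h at 37 °C in EMEM with 10% newborn bovine serum) were infected with virus: HSV-2 at 100, measles at 100, para-3 at 60 TCID50/well. After 30 min adsorption at 37 °C, compound was added in seven 0.5-log steps, final 5 × 10^-6 to 5 × 10^-3 M (active ones 5 × 10^-7 to 5 × 10^-4 M), duplicate wells.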

P388 [1] = experiment: In vitro inhibitory effect on growth of P388 leukemia cells; assay type: functional; details: Mus musculus, read-out: ID50 (the source's name)
Summary of the method: (§2)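 Suspension cells in RPMI-1640 with 10% FBS and 20 mM Hepes were seeded at 1 × 10^5 cells/mL. Filter-sterilized compound was added in duplicate at log concentrations 1 × 10^-10 to 1 × 10^-4 M. After 48 h at 37 °C, cells were Coulter-counted. ID50 is 50% growth inhibition versus untreated controls, averaged over two to three determinations.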

Vaccinia virus = experiment: In vitro antiviral activity against vaccinia virus in Vero cells.; assay type: functional; details: Orthopoxvirus vaccinia, read-out: ED50 (the source's name)
Human alphaherpesvirus 2 = experiment: In vitro antiviral activity against herpes simplex virus type 2 (HSV-2) in Vero cells.; assay type: functional; details: Human alphaherpesvirus 2, Vero; read-out: ED50 (the source's name); summary of the method: as §1
L1210 [2] = experiment: In vitro inhibitory effect on growth of L1210 leukemia cells; assay type: functional; details: Mus musculus, read-out: ID50 (the source's name); summary of the method: as §2
B16 = experiment: In vitro inhibitory effect on growth of B16 melanoma cells; assay type: functional; details: Mus musculus, read-out: ID50 (the source's name)
Summary of the method: (§3)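 Monolayers were seeded at 2.5 × 10^4 cells/well and grown 24 h at 37 °C, 5% CO2. Lewis lung cells were kept in RPMI-1640 with 5% fetal calf serum; B16 cells in MEM with 10% FCS, nonessential amino acids, 1 mM pyruvate and vitamins. Medium was replaced with compound at log concentrations 1 × 10^-10 to 1 × 10^-4 M. After 72 h, cells were PBS-washed, trypsinized and Coulter-counted. ID50 is 50% growth inhibition versus controls, averaged over two to three determinations.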

Vero = experiment: Maximum tolerated concentration against Vero cells.; assay type: functional, Chlorocebus sabaeus
Summary of the method: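 Single uninfected confluent Vero monolayer wells were exposed alongside the antiviral wells, final 5 × 10^-6 to 5 × 10^-3 M, for 72 h at 37 °C, 5% CO2. Cytotoxicity was any microscopically visible change in morphology or monolayer density (lysis, rounding, detachment). MTC is the […].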

[3] = test system: Lewis lung carcinoma cell line; experiment: In vitro inhibitory effect on growth of lewis lung carcinoma cells; assay type: functional; details: Mus musculus, read-out: ID50 (the source's name); summary of the method: as §3
Human respirovirus 3 = experiment: In vitro antiviral activity against parainfluenza type 3 virus in Vero cells.; assay type: functional; details: Human respirovirus 3, Vero; read-out: ED50 (the source's name); summary of the method: as §1
P388 [4] = experiment: In vitro inhibitory effect on growth of P388 leukemia cell; assay type: functional; details: Mus musculus, read-out: ID50 (the source's name); summary of the method: as §2
[5] = test system: Lewis lung carcinoma cell line; experiment: In vitro inhibitory effect on growth of lewis lung carcinoma cells.; assay type: functional; details: Mus musculus, read-out: ID50 (the source's name); summary of the method: as §3
L1210 [6] = experiment: In vitro inhibitory effect on growth of L1210 leukemia cells.; assay type: functional; details: Mus musculus, read-out: ID50 (the source's name); summary of the method: as §2
P388 [7] = experiment: In vitro inhibitory effect on growth of P388 leukemia cells.; assay type: functional; details: Mus musculus, read-out: ID50 (the source's name); summary of the method: as §2
[8] = In vitro inhibitory effect on growth of […] cells.; assay type: functional; details: Mus musculus; read-out: ID50 (the source's name); summary of the method: as §3

SMILES | EC50 (Measles morbillivirus) | IC50 (P388 [1]) | EC50 (Vaccinia virus) | EC50 (Human alphaherpesvirus 2) | IC50 (L1210 [2]) | IC50 (B16) | MTC (Vero) | IC50 [3] | EC50 (Human respirovirus 3) | IC50 (P388 [4]) | IC50 [5] | IC50 (L1210 [6]) | IC50 (P388 [7]) | IC50 [8]
NC(=S)c1[nH]nc([C@@H]2O[C@H](CO)[C@@H](O)[C@H]2O)c1OCc1ccccc1 | 500 µM | > 100 µM | 2100 µM | 2800 µM | > 100 µM | > 100 µM | >5 mM | > 100 µM | > 5000 µM | – | – | – | – | –
NC(=O)c1[nH]nc([C@@H]2O[C@H](COP(=O)([O-])[O-])[C@@H](O)[C@H]2O)c1OCc1ccccc1.[Na+].[Na+] | > 5000 µM | 94 µM | > 5000 µM | > 5000 µM | 130 µM | – | >5 mM | – | > 5000 µM | – | – | – | – | –
COc1c([C@@H]2O[C@H](CO)[C@@H](O)[C@H]2O)nn(C)c1C(N)=O | > 5000 µM | – | 5000 µM | 3200 µM | > 100 µM | – | 5 mM | – | > 5000 µM | > 100 µM | – | – | – | –
CCOP(=O)(O)OC[C@H]1O[C@@H](C2=NNC(C(N)=O)C2=O)[C@H](O)[C@@H]1O (some centres not stated) | 97 µM | 0.0032 µM | 26 µM | 590 µM | 0.0039 µM | 0.23 µM | >5 mM | 0.0007 µM | 80 µM | – | – | – | – | –
NC(=O)C1NN=C([C@@H]2O[C@H](CO)[C@@H](O)[C@H]2O)C1=O (some centres not stated) | 9.6 µM | 0.0033 µM | 2.8 µM | 20 µM | 0.0032 µM | 0.063 µM | 1.6 mM | 0.0018 µM | 3 µM | – | – | – | – | –
N=C(N)C1NN=C([C@@H]2O[C@H](CO)[C@@H](O)[C@H]2O)C1=O (some centres not stated) | 5000 µM | > 100 µM | > 5000 µM | 3100 µM | 79 µM | > 100 µM | >5 mM | 89 µM | – | – | – | – | – | –
CN1N=C([C@@H]2O[C@H](CO)[C@@H](O)[C@H]2O)C(=O)C1C(N)=O (some centres not stated) | > 5000 µM | 17 µM | 1600 µM | > 5000 µM | 15 µM | – | >5 mM | – | > 5000 µM | – | – | – | – | –
COc1c([C@@H]2O[C@H](CO)[C@@H](O)[C@H]2O)n[nH]c1C(N)=O | > 5000 µM | 40 µM | 2800 µM | > 5000 µM | 29 µM | – | >5 mM | – | > 5000 µM | – | – | – | – | –
N/C(=N/O)c1[nH]nc([C@@H]2O[C@H](CO)[C@@H](O)[C@H]2O)c1OCc1ccccc1 | > 5000 µM | > 100 µM | > 5000 µM | > 5000 µM | > 100 µM | – | >5 mM | – | > 5000 µM | – | – | – | – | –
COP(=O)(OC)OC[C@H]1O[C@@H](C2=NNC(C(N)=O)C2=O)[C@H](O)[C@@H]1O (some centres not stated) | 1400 µM | 0.012 µM | 280 µM | > 5000 µM | 0.0058 µM | 2.3 µM | >5 mM | 0.01 µM | 1000 µM | – | – | – | – | –
NC(=O)c1[nH]nc([C@@H]2O[C@H](CO)[C@@H](O)[C@H]2O)c1OCc1ccccc1 | 1300 µM | 62 µM | > 5000 µM | > 5000 µM | 75 µM | – | >5 mM | – | > 5000 µM | – | – | – | – | –
N#CC1NN=C([C@@H]2O[C@H](CO)[C@@H](O)[C@H]2O)C1=O (some centres not stated) | 5000 µM | 45 µM | 5000 µM | > 5000 µM | 13 µM | 72 µM | >5 mM | 28 µM | > 5000 µM | – | – | – | – | –
NC(=O)c1[nH]nc(C2O[C@H](COP(=O)(O)O)[C@H](O)[C@@H]2O)c1O (some centres not stated) | 20 µM | 0.001 µM | 4 µM | 23 µM | 0.0027 µM | 0.24 µM | >5 mM | 0.005 µM | 6.3 µM | – | – | – | – | –
NC(=O)c1[nH]nc(C2O[C@@H](COP(=O)(O)OP(=O)(O)OC[C@H]3OC(n4cnc5c(N)ncnc54)[C@H](O)[C@@H]3O)[C@H](O)[C@@H]2O)c1O (some centres not stated) | 16 µM | – | 9 µM | 10 µM | – | – | 5 mM | – | 5 µM | – | 0.0048 µM | 0.004 µM | 0.0088 µM | 0.6 µM
NC(=O)c1[nH]nc(C2OC3COP(=O)(O)O[C@@H]3[C@@H]2O)c1O (some centres not stated) | > 5000 µM | 4.4 µM | 250 µM | 130 µM | 2.5 µM | 6.3 µM | >5 mM | 1.7 µM | 500 µM | – | – | – | – | –
NC(=O)c1ncn([C@@H]2O[C@H](CO)[C@@H](O)[C@H]2O)n1 [RIBAVIRIN] | 99 µM | – | 90 µM | 190 µM | – | – | >5 mM | – | 160 µM | – | – | – | – | –
